# Columns and labels:
# [1] = Cell cycle arrest in human SMMC-7221 cells assessed as accumulation at G2/M phase at 4 uM after 24 hrs by propidium iodide/RNase A staining based FACSCalibur flow cytometry analysis (reference value: 8.21 +/- 0.38 %); type: functional
# [2] = Cell cycle arrest in human SMMC-7221 cells assessed as accumulation at G0/G1 phase at 1 uM after 24 hrs by propidium iodide/RNase A staining based FACSCalibur flow cytometry analysis (reference value: 72.17 +/- 1.0 %); type: functional
# [3] = Induction of apoptosis in human SMMC-7221 cells assessed as necrotic cells at 8 uM after 48 hrs by AnnexinV-FITC/propidium iodide staining based FACSCalibur flow cytometry analysis (reference value: 2.34 %); type: functional
# [4] = Induction of apoptosis in human SMMC-7221 cells assessed as necrotic cells at 0.5 uM after 48 hrs by AnnexinV-FITC/propidium iodide staining based FACSCalibur flow cytometry analysis (reference value: 2.34 %); type: functional
# [5] = Cell cycle arrest in human SMMC-7221 cells assessed as accumulation at S phase at 4 uM after 24 hrs by propidium iodide/RNase A staining based FACSCalibur flow cytometry analysis (reference value: 14.733 +/- 1.29 %); type: functional
# SW480 = assay: Cytotoxicity against human SW480 cells assessed as reduction in cell viability after 48 hrs by MTS assay; type: functional, cell-based; conditions: SW480, 48 h
# In short: (§1)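 Cells (5 × 10^3 per well) were plated 12 h before treatment, then exposed continuously to compound for 48 h. MTS was added, with 1–4 h incubation at 37 °C and OD read at 490 nm. IC50 is the concentration cutting OD by 50% versus untreated cells, taken from dose–response curves. Values are the mean of three independent determinations.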
# [6] = Induction of apoptosis in human SMMC-7221 cells assessed as viable cells at 0.5 uM after 48 hrs by AnnexinV-FITC/propidium iodide staining based FACSCalibur flow cytometry analysis (reference value: 89.8 %); type: functional; conditions: SMMC-7221, 48 h, read-out: Activity
# [7] = Induction of apoptosis in human SMMC-7221 cells assessed as viable cells at 4 uM after 48 hrs by AnnexinV-FITC/propidium iodide staining based FACSCalibur flow cytometry analysis (reference value: 89.8 %); type: functional; conditions: SMMC-7221, 48 h, read-out: Activity
# [8] = Cell cycle arrest in human SMMC-7221 cells assessed as accumulation at sub-G1 phase at 1 uM after 24 hrs by propidium iodide/RNase A staining based FACSCalibur flow cytometry analysis (reference value: 4.03 +/- 0.47 %); type: functional
# [9] = Induction of apoptosis in human SMMC-7221 cells assessed as late apoptotic cells at 0.5 uM after 48 hrs by AnnexinV-FITC/propidium iodide staining based FACSCalibur flow cytometry analysis (reference value: 7.7 %); type: functional
# [10] = Cell cycle arrest in human SMMC-7221 cells assessed as accumulation at sub-G1 phase at 2 uM after 24 hrs by propidium iodide/RNase A staining based FACSCalibur flow cytometry analysis (reference value: 4.03 +/- 0.47 %); type: functional
# [11] = Induction of apoptosis in human SMMC-7221 cells assessed as early apoptotic cells at 2 uM after 48 hrs by AnnexinV-FITC/propidium iodide staining based FACSCalibur flow cytometry analysis (reference value: 0.106 %); type: functional
# [12] = Induction of apoptosis in human SMMC-7221 cells assessed as viable cells at 8 uM after 48 hrs by AnnexinV-FITC/propidium iodide staining based FACSCalibur flow cytometry analysis (reference value: 89.8 %); type: functional; conditions: SMMC-7221, 48 h, read-out: Activity
# MCF7 = assay: Cytotoxicity against human MCF7 cells assessed as reduction in cell viability after 48 hrs by MTS assay; type: functional, cell-based; conditions: MCF7, 48 h; in short: as §1
# L02 = assay: Cytotoxicity against human LO2 cells assessed as reduction in cell viability after 48 hrs by MTS assay; type: cell-based; conditions: L02, 48 h; in short: as §1
# [13] = Cell cycle arrest in human SMMC-7221 cells assessed as accumulation at G2/M phase at 2 uM after 24 hrs by propidium iodide/RNase A staining based FACSCalibur flow cytometry analysis (reference value: 8.21 +/- 0.38 %); type: functional
# [14] = Induction of apoptosis in human SMMC-7221 cells assessed as late apoptotic cells at 4 uM after 48 hrs by AnnexinV-FITC/propidium iodide staining based FACSCalibur flow cytometry analysis (reference value: 7.7 %); type: functional
# [15] = Induction of apoptosis in human SMMC-7221 cells assessed as necrotic cells at 2 uM after 48 hrs by AnnexinV-FITC/propidium iodide staining based FACSCalibur flow cytometry analysis (reference value: 2.34 %); type: functional
# [16] = Cell cycle arrest in human SMMC-7221 cells assessed as accumulation at G0/G1 phase at 4 uM after 24 hrs by propidium iodide/RNase A staining based FACSCalibur flow cytometry analysis (reference value: 72.17 +/- 1.0 %); type: functional
# NCM460 = assay: Cytotoxicity against human NCM460 cells assessed as reduction in cell viability after 48 hrs by MTS assay; type: cell-based; conditions: NCM460, 48 h; in short: as §1
# [17] = Induction of apoptosis in human SMMC-7221 cells assessed as early apoptotic cells at 1 uM after 48 hrs by AnnexinV-FITC/propidium iodide staining based FACSCalibur flow cytometry analysis (reference value: 0.106 %); type: functional
# [18] = Induction of apoptosis in human SMMC-7221 cells assessed as early apoptotic cells at 4 uM after 48 hrs by AnnexinV-FITC/propidium iodide staining based FACSCalibur flow cytometry analysis (reference value: 0.106 %); type: functional
# [19] = Induction of apoptosis in human SMMC-7221 cells assessed as late apoptotic cells at 8 uM after 48 hrs by AnnexinV-FITC/propidium iodide staining based FACSCalibur flow cytometry analysis (reference value: 7.7 %); type: functional
# [20] = Induction of apoptosis in human SMMC-7221 cells assessed as necrotic cells at 4 uM after 48 hrs by AnnexinV-FITC/propidium iodide staining based FACSCalibur flow cytometry analysis (reference value: 2.34 %); type: functional
# [21] = Cytotoxicity against human SMMC-7221 cells assessed as reduction in cell viability after 48 hrs by MTS assay; type: functional, cell-based; conditions: SMMC-7221, 48 h; in short: as §1
# [22] = Cell cycle arrest in human SMMC-7221 cells assessed as accumulation at G2/M phase at 1 uM after 24 hrs by propidium iodide/RNase A staining based FACSCalibur flow cytometry analysis (reference value: 8.21 +/- 0.38 %); type: functional
# [23] = Induction of apoptosis in human SMMC-7221 cells assessed as early apoptotic cells at 8 uM after 48 hrs by AnnexinV-FITC/propidium iodide staining based FACSCalibur flow cytometry analysis (reference value: 0.106 %); type: functional
# BEAS-2B = assay: Cytotoxicity against human BEAS2B cells assessed as reduction in cell viability after 48 hrs by MTS assay; type: cell-based; in short: as §1
# [24] = Cell cycle arrest in human SMMC-7221 cells assessed as accumulation at G0/G1 phase at 2 uM after 24 hrs by propidium iodide/RNase A staining based FACSCalibur flow cytometry analysis (reference value: 72.17 +/- 1.0 %); type: functional
smiles,measurement,setting,value
COc1cccc2c1N(CCCn1c[n+](Cc3ccc(C)cc3)c3cc(C)c(C)cc31)C[C@@H]1Cc3ccc(Br)cc3[C@H]21.[Br-],Activity,[1],5.98%
same,Activity,[2],80.32%
same,Activity,[3],13.3%
same,Activity,[4],6.79%
same,Activity,[5],12.76%
same,IC50,SW480,750 nM
same,viability at 0.5 µM,[6],84.2%
same,viability at 4 µM,[7],15.2%
same,Activity,[8],1.32%
same,Activity,[9],8.66%
same,Activity,[10],1.21%
same,Activity,[11],0.216%
same,viability at 8 µM,[12],5.16%
same,IC50,MCF7,680 nM
same,IC50,L02,2100 nM
same,Activity,[13],9.16%
same,Activity,[14],76.8%
same,Activity,[15],6.13%
same,Activity,[16],62.54%
same,IC50,NCM460,1970 nM
same,Activity,[17],0.529%
same,Activity,[18],0.919%
same,Activity,[19],81.4%
same,Activity,[20],7.08%
same,IC50,[21],520 nM
same,Activity,[22],7.64%
same,Activity,[23],0.157%
same,IC50,BEAS-2B,2090 nM
same,Activity,[24],80.22%

# Reference: ChEMBL document CHEMBL4373640, “Synthesis and antitumor activity of aza-brazilan derivatives containing imidazolium salt pharmacophores” (Medchemcomm, 2019)
